ChEMBL document CHEMBL4373651, “Indole compounds with N-ethyl morpholine moieties as CB2 receptor agonists for anti-inflammatory management of pain: synthesis and biological evaluation” (Medchemcomm, 2019)
Activity calls are given as the source filed them.

Columns and labels:
Cannabinoid receptor 1 = Cannabinoid receptor 1 (Homo sapiens, UniProt P21554); experiment: Agonist activity at human CB1 receptor expressed in CHO cells coexpressing Galpha16 assessed as reduction in forsklin-induced cAMP production incubated for 30 mins by cAMP Hunter assay based […] analysis; assay type: cell-based
Cannabinoid receptor 1, sequence (P21554 whole entry, the tested form may be a part): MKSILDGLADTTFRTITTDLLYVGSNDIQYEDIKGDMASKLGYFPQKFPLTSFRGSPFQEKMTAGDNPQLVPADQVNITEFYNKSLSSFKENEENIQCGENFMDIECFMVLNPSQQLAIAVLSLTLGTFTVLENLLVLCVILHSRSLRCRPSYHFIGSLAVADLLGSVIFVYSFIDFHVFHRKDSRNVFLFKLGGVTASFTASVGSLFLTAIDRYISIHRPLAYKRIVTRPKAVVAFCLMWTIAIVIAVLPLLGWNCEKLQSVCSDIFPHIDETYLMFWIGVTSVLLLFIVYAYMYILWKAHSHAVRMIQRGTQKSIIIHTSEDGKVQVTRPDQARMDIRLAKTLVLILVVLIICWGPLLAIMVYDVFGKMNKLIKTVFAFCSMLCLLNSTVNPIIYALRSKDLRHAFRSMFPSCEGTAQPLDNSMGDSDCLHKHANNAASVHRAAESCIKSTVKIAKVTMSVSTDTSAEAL
Outline: (§1)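 CHO cells expressing human CB1 or CB2 with Gα16, seeded overnight at 37 °C. Test compounds in stimulation buffer with 1 mM IBMX, 0.25% BSA and forskolin, 30 min at 37 °C. Cells lysed, cAMP read by enzyme fragment complementation chemiluminescence kit. Triplicate per dilution. Efficacy relative to CP-55940 reference run twice per plate. EC50 from means.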

Cannabinoid receptor 2 = Cannabinoid receptor 2 (Homo sapiens, UniProt P34972); experiment: Agonist activity at human CB2 receptor expressed in CHO cells coexpressing Galpha16 assessed as reduction in forsklin-induced cAMP production incubated for 30 mins by cAMP Hunter assay based […] analysis; assay type: functional, cell-based; outline: as §1
Cannabinoid receptor 2, sequence (P34972 whole entry): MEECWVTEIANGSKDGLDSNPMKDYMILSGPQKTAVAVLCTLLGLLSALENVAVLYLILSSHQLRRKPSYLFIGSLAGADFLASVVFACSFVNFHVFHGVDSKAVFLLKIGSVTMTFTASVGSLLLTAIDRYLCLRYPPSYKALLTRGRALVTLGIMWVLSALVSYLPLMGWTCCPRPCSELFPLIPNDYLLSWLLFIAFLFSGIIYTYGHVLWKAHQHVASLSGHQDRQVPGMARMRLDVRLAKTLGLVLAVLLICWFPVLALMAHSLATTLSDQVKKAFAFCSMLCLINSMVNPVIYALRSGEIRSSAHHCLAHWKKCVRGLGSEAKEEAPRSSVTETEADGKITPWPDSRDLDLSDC

[1] = Selectivity ratio of EC50 for human CB1 receptor expressed in CHO cells coexpressing Galpha16 to EC50 for human CB2 receptor expressed in CHO cells coexpressing Galpha16
Outline: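 Ratio of EC50 values from the CB1 and CB2 cAMP assays in CHO-Gα16 cells: 30 min compound exposure at 37 °C with 1 mM IBMX and forskolin, chemiluminescent cAMP read-out, triplicates.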

Rattus norvegicus [2] = experiment: Antiinflammatory hyperalgesic activity against complete freund's adjuvant-induced mechanical hyperalgesic Sprague-Dawley rat model assessed as increase in paw withdraw latency at 10 mg/kg, ip pretreated with CFA for 24 hrs followed by compound administration and measured at 1 hr to 9 hrs by analgesiometer analysis; assay type: functional, organism-based
Outline: (§2)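 Male Sprague-Dawley rats, 180–200 g. Baseline mechanical paw withdrawal threshold taken with analgesiometer pressure on left hind paw, cut-off 250 g, endpoint complete withdrawal. Intraplantar 50% CFA (50 µL in 0.9% saline) under isoflurane. At 24 h, pre-drug threshold, then single i.p. dose of 0.0025–10 mg kg-1, antagonist combination or vehicle (2 mL kg-1). Thresholds read 1–24 h after dosing. % reversal = (post − pre)/(baseline − pre) × 100.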

Rattus norvegicus [3] = experiment: Antiinflammatory hyperalgesic activity against complete freund's adjuvant-induced mechanical hyperalgesic Sprague-Dawley rat model assessed as paw withdraw latency at 10 mg/kg, ip pretreated with CFA for 24 hrs followed by compound administration and measured at 24 hrs by analgesiometer analysis; assay type: functional, organism-based; outline: as §2
Rattus norvegicus [4] = experiment: (§3) Antiinflammatory hyperalgesic activity against complete freund's adjuvant-induced mechanical hyperalgesic Sprague-Dawley rat model assessed as decrease in IL-1 beta production in paw skin at 10 mg/kg, ip pretreated with CFA for 24 hrs followed by compound administration and measured after 1 hr by ELISA relative to control; assay type: functional
Outline: (§4)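 Male Sprague-Dawley rats, 180–200 g, isoflurane anaesthesia. Left hind paw given intraplantar 50% CFA (50 µL in 0.9% saline), or saline. At 24 h, single i.p. dose of drug, antagonist, combination or vehicle (2 mL kg-1). 1 h after dosing, paw skin taken and homogenised in ice-cold buffer with protease inhibitor, then centrifuged. IL-1β, IL-6 and TNF-α in supernatant by ELISA. n = 6, one-way ANOVA with Tukey test.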

Rattus norvegicus [5] = experiment: as §3, with “IL-6” for “IL-1 beta”; assay type: functional; outline: as §4
Rattus norvegicus [6] = experiment: as §3, with “TNF alpha” for “IL-1 beta”; assay type: functional; outline: as §4

Compound	EC50 (Cannabinoid receptor 2; read-out: EC50) [µM]	EC50 (Cannabinoid receptor 1; cho)	EC50 (Cannabinoid receptor 2; cho)	other results
Cc1c(CCN2CCOCC2)c2cc(Br)ccc2n1C(=O)c1cccc(Cl)c1Cl	0.0523	–	–	EC50 (Cannabinoid receptor 1; read-out: EC50): > 100 µM; Ratio EC50 [1]: >1000
Cc1c(CC(=O)NC2CCCCC2)c2cc(F)ccc2n1CCN1CCOCC1	> 100	Not Active	–	–
Cc1c(CC(=O)N2CCCC2)c2cc(F)ccc2n1CCN1CCOCC1	–	Not Active	Not Active	–
Cc1c(CCN2CCOCC2)c2cc(Cl)ccc2n1CC(=O)NC1CCCC1	16.1	Not Active	–	–
COc1ccc2c(c1)c(CCN1CCOCC1)c(C)n2CC(=O)NCc1ccc2c(c1)OCO2	28.1	Not Active	–	–
Cc1c(CCN2CCOCC2)c2cc(F)ccc2n1CC(=O)N1CCCC1	–	Not Active	Not Active	–
Cc1c(CCN2CCOCC2)c2cc(Cl)ccc2n1CC(=O)N1CCCCC1	–	Not Active	Not Active	–
COc1ccc2c(c1)c(CCN1CCOCC1)c(C)n2CC(=O)NC1CCCC1	5.6	Not Active	–	–
COc1ccc2c(c1)c(CC(=O)NC1CC1)c(C)n2CCN1CCOCC1	–	Not Active	Not Active	–
COc1ccc2c(c1)c(CCN1CCOCC1)c(C)n2CC(=O)NC1CCCCC1	11.6	Not Active	–	–
Cc1c(CCN2CCOCC2)c2cc(Cl)ccc2n1CC(=O)NCc1ccc2c(c1)OCO2	–	Not Active	Not Active	–
Cc1c(CCN2CCOCC2)c2cc(Cl)ccc2n1CC(=O)NC1CCCCC1	–	Not Active	Not Active	–
Cc1c(CCN2CCOCC2)c2cc(F)ccc2n1CC(=O)NCC1CC1	4.2	Not Active	–	–
Cc1c(CCN2CCOCC2)c2cc(F)ccc2n1C(=O)N1CCCC1	–	Not Active	Not Active	–
Cc1c(CC(=O)NC2CC2)c2cc(Cl)ccc2n1CCN1CCOCC1	1.2	Not Active	–	–
COc1ccc2c(c1)c(CCN1CCOCC1)c(C)n2C(=O)c1cccc(Cl)c1Cl	0.0507	–	–	EC50 (Cannabinoid receptor 1; read-out: EC50): 16.1 µM; Activity (Rattus norvegicus [2]): Active; Activity (Rattus norvegicus [3]): inactive; fold change (FC) (Rattus norvegicus [4]): 1.4; fold change (FC) (Rattus norvegicus [5]): 2.5; fold change (FC) (Rattus norvegicus [6]): 1.6; Ratio EC50 [1]: >1000
Cc1c(CC(=O)NC2CCCC2)c2cc(F)ccc2n1CCN1CCOCC1	0.476	Not Active	–	Ratio EC50 [1]: >1000
Cc1c(CCN2CCOCC2)c2cc(Cl)ccc2n1C(=O)c1cccc(Cl)c1Cl	0.117	–	–	EC50 (Cannabinoid receptor 1; read-out: EC50): 79.8 µM; Ratio EC50 [1]: >1000
Cc1c(CCN2CCOCC2)c2cc(Br)ccc2n1CC(=O)NC1CCCC1	20.2	Not Active	–	–

Compound	EC50 (Cannabinoid receptor 2; read-out: EC50) [µM]	EC50 (Cannabinoid receptor 1; cho)	EC50 (Cannabinoid receptor 2; cho)	other results
Cc1c(CCN2CCOCC2)c2cc(F)ccc2n1CC(=O)NC1CC1	3.9	Not Active	–	–
COc1ccc2c(c1)c(CC(=O)N1CCCCC1)c(C)n2CCN1CCOCC1	> 100	Not Active	–	–
Cc1c(CCN2CCOCC2)c2cc(Cl)ccc2n1C(=O)N1CCCC1	–	Not Active	Not Active	–
Cc1c(CCN2CCOCC2)c2cc(Cl)ccc2n1CC(=O)N1CCCC1	–	Not Active	Not Active	–
COc1ccc2c(c1)c(CCN1CCOCC1)c(C)n2CC(=O)NCC1CC1	> 100	Not Active	–	–
Cc1c(CCN2CCOCC2)c2cc(F)ccc2n1CC(=O)NC1CCCCC1	–	Not Active	Not Active	–
Cc1c(CC(=O)NC2CCCCC2)c2cc(Cl)ccc2n1CCN1CCOCC1	> 100	Not Active	–	–
Cc1c(CCN2CCOCC2)c2cc(Cl)ccc2n1CC(=O)NC1CC1	5.3	Not Active	–	–
COc1ccc2c(c1)c(CC(=O)NC1CCCCC1)c(C)n2CCN1CCOCC1	> 100	Not Active	–	–
Cc1c(CCN2CCOCC2)c2cc(F)ccc2n1CC(=O)N1CCCCC1	–	Not Active	Not Active	–
Cc1c(CC(=O)N2CCCCC2)c2cc(F)ccc2n1CCN1CCOCC1	–	Not Active	Not Active	–
Cc1c(CC(=O)N2CCCCC2)c2cc(Cl)ccc2n1CCN1CCOCC1	–	Not Active	Not Active	–
Cc1c(CCN2CCOCC2)c2cc(Br)ccc2n1CC(=O)NCC1CC1	5.4	Not Active	–	–
COc1ccc2c(c1)c(CCN1CCOCC1)c(C)n2CC(=O)N1CCCC1	> 100	Not Active	–	–
Cc1c(CCN2CCOCC2)c2cc(F)ccc2n1CC(=O)NC1CCCC1	5.5	Not Active	–	–
Cc1c(CCN2CCOCC2)c2cc(Br)ccc2n1CC(=O)NC1CCCCC1	–	Not Active	Not Active	–
Cc1c(CCN2CCOCC2)c2cc(Br)ccc2n1CC(=O)N1CCCC1	–	Not Active	Not Active	–
COc1ccc2c(c1)c(CC(=O)NC1CCCC1)c(C)n2CCN1CCOCC1	–	Not Active	Not Active	–
Cc1c(CC(=O)N2CCCC2)c2cc(Cl)ccc2n1CCN1CCOCC1	–	Not Active	Not Active	–

Compound	EC50 (Cannabinoid receptor 2; read-out: EC50) [µM]	EC50 (Cannabinoid receptor 1; cho)	EC50 (Cannabinoid receptor 2; cho)	other results
Cc1c(CC(=O)NCc2ccc3c(c2)OCO3)c2cc(F)ccc2n1CCN1CCOCC1	–	Not Active	Not Active	–
COc1ccc2c(c1)c(CC(=O)N1CCCC1)c(C)n2CCN1CCOCC1	–	Not Active	Not Active	–
Cc1c(CCN2CCOCC2)c2cc(Br)ccc2n1C(=O)N1CCCC1	–	Not Active	Not Active	–
COc1ccc2c(c1)c(CC(=O)NCc1ccc3c(c1)OCO3)c(C)n2CCN1CCOCC1	–	Not Active	Not Active	–
Cc1c(CC(=O)NCC2CC2)c2cc(Cl)ccc2n1CCN1CCOCC1	0.594	Not Active	–	Ratio EC50 [1]: >1000
COc1ccc2c(c1)c(CCN1CCOCC1)c(C)n2C(=O)N1CCCC1	26.4	Not Active	–	–
Cc1c(CC(=O)NC2CCCC2)c2cc(Cl)ccc2n1CCN1CCOCC1	2.7	Not Active	–	–
Cc1c(CC(=O)NC2CC2)c2cc(F)ccc2n1CCN1CCOCC1	4.1	Not Active	–	–
Cc1c(CCN2CCOCC2)c2cc(Br)ccc2n1CC(=O)N1CCCCC1	–	Not Active	Not Active	–
Cc1c(CCN2CCOCC2)c2cc(F)ccc2n1CC(=O)NCc1ccc2c(c1)OCO2	–	Not Active	Not Active	–
Cc1c(CCN2CCOCC2)c2cc(Br)ccc2n1CC(=O)NCc1ccc2c(c1)OCO2	–	Not Active	Not Active	–
COc1ccc2c(c1)c(CCN1CCOCC1)c(C)n2CC(=O)NC1CC1	–	Not Active	Not Active	–
Cc1c(CCN2CCOCC2)c2cc(Br)ccc2n1CC(=O)NC1CC1	8.2	Not Active	–	–
Cc1c(CC(=O)NCC2CC2)c2cc(F)ccc2n1CCN1CCOCC1	3.1	Not Active	–	–
COc1ccc2c(c1)c(CC(=O)NCC1CC1)c(C)n2CCN1CCOCC1	–	Not Active	Not Active	–
Cc1c(CCN2CCOCC2)c2cc(Cl)ccc2n1CC(=O)NCC1CC1	14.3	Not Active	–	–
COc1ccc2c(c1)c(CCN1CCOCC1)c(C)n2CC(=O)N1CCCCC1	41.9	Not Active	–	–
Cc1c(CC(=O)NCc2ccc3c(c2)OCO3)c2cc(Cl)ccc2n1CCN1CCOCC1	–	Not Active	Not Active	–
